Measurements: ChEMBL document CHEMBL3525985, “Regiospecificity and stereospecificity of human UDP-glucuronosyltransferases in the glucuronidation of estriol, 16-epiestriol, 17-epiestriol, and 13-epiestradiol” (Drug Metab Dispos, 2013)

Legend:
Format in all cases: ADME
[1] = target: T1, UDP-glucuronosyltransferase 2B4 (Homo sapiens, UniProt P06133); assay: Drug metabolism assessed as recombinant human C-terminal His-tagged UGT2B4-mediated 16-epiestriol-16-glucuronide formation after 15 to 60 mins by Michaelis-Menten equation analysis in presence of UDPGA; details: recombinant enzyme
T1 sequence (P06133 whole entry): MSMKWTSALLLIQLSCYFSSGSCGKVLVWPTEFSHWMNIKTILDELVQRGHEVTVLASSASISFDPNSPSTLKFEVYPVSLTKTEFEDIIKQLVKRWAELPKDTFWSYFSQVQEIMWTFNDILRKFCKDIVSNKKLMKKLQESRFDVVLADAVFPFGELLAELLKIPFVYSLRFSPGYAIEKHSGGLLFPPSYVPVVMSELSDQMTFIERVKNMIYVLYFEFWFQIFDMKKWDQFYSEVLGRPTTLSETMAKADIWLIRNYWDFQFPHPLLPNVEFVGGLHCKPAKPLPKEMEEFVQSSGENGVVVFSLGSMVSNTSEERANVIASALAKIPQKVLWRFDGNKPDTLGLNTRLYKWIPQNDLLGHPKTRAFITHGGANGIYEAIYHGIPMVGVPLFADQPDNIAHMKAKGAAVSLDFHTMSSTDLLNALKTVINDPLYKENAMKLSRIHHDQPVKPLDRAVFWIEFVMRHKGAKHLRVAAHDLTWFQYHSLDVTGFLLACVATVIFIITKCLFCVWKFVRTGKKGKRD

[2] = target: T2, UDP-glucuronosyltransferase 2B7 (Homo sapiens, UniProt P16662); assay: Inhibition of recombinant human C-terminal His-tagged UGT2B7 after 15 to 60 mins by Michaelis-Menten equation analysis in presence of UDPGA
T2 sequence (P16662 whole entry): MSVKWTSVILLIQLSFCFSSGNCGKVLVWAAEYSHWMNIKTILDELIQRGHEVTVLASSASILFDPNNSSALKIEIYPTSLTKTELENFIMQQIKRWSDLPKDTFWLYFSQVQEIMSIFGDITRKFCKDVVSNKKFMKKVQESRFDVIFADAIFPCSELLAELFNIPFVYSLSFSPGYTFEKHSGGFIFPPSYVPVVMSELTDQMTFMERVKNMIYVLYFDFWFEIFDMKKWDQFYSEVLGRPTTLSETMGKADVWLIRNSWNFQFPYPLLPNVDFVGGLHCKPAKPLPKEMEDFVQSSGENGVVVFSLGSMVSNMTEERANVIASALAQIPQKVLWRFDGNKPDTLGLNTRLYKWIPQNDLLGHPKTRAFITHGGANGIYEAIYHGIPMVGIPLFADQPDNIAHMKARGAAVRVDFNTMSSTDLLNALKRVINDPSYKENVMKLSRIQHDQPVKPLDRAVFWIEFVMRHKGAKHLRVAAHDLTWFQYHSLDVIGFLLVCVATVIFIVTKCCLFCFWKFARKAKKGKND
Method in brief: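 Kinetics with His-tagged UGT-enriched insect-cell membranes (5 or 50 µg): aglycone 0.2–300 µM in 10% DMSO, 5 mM UDPGA, 10 mM MgCl₂, 50 mM phosphate pH 7.4, 15–60 min at 37°C. Substrate consumption kept at or below 10%. Glucuronides quantified by HPLC in triplicate, rates normalized to expression, and data fitted to Michaelis-Menten.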

[3] = target: T3, UDP-glucuronosyltransferase 1A10 (Homo sapiens, UniProt Q9HAW8); assay: Drug metabolism assessed as human UGT1A10-mediated 13-epiestradiol-3-glucuronide formation at 200 uM after 15 to 60 mins by HPLC analysis in presence of UDPGA; details: recombinant enzyme
T3 sequence (Q9HAW8 whole entry): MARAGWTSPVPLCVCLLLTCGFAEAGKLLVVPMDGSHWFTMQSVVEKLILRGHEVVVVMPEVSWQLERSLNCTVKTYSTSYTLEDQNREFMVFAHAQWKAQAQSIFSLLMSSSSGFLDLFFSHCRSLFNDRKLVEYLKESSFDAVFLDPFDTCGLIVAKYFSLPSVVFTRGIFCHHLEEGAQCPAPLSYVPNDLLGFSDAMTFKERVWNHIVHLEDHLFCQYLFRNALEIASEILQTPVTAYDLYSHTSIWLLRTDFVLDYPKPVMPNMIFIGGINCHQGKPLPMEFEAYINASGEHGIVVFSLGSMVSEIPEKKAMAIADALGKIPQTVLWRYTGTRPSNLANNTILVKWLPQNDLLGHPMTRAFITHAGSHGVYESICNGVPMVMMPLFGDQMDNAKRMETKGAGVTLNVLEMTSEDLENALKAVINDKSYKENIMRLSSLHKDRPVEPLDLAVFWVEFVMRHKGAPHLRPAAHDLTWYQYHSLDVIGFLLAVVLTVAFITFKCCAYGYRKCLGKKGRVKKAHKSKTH
Method in brief: (§1)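 Screening at a single substrate concentration of 200 μM, in triplicate. The reaction used 5 or 50 µg of UGT-enriched insect cell membranes in 50 mM phosphate pH 7.4 with 10 mM MgCl₂ and 5 mM UDPGA, 10% final DMSO. Incubation was 15–60 min at 37°C. Perchloric acid stopped the reaction and supernatants were analysed by HPLC. Controls lacked UDPGA. Rates were normalized to relative UGT expression level.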

[4] = Drug metabolism in human intestine microsomes assessed as 17-epiestriol-3-glucuronide formation after 15 to 60 mins by Michaelis-Menten equation analysis in presence of UDPGA
Method in brief: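 Pooled human intestine microsomes (6 donors), 0.5 or 10 µg, with alamethicin at 5% of total protein. Incubated with 50 mM phosphate pH 7.4, 10 mM MgCl₂, 5 mM UDPGA and 10% DMSO for 15–60 min at 37°C. Each glucuronide regioisomer quantified by HPLC, in triplicate, with substrate consumption at or below 10%.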

[5] = target: T4, UDP-glucuronosyltransferase 1A4 (Homo sapiens, UniProt P22310); assay: Drug metabolism assessed as recombinant human C-terminal His-tagged UGT1A4-mediated 17-epiestriol-16-glucuronide formation at 200 uM after 15 to 60 mins by HPLC analysis in presence of UDPGA; details: recombinant enzyme; method in brief: as §1
T4 sequence (P22310 whole entry): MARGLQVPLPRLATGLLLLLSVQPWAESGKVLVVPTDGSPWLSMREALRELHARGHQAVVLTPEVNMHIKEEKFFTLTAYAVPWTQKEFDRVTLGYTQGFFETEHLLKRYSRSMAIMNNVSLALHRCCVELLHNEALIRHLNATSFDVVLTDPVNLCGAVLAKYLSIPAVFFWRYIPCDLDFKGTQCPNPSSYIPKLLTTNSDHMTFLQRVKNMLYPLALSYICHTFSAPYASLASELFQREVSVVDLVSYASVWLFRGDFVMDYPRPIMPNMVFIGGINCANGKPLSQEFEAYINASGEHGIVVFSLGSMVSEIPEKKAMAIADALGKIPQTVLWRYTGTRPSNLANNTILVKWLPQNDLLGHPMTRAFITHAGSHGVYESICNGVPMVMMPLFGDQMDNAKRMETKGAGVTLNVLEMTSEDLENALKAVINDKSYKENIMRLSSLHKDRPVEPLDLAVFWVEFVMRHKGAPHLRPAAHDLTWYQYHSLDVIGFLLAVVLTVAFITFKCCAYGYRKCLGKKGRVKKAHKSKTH

Question: Which Drug metabolism [1] does the source give for `C[C@]12CC[C@@H]3c4ccc(O)cc4CC[C@H]3[C@@H]1C[C@H](O)[C@@H]2O` [EPIESTRIOL] here?
Answer: 5 pmol/min/mg

Question: What about the Ki [2] of the same molecule?
Answer: 162 µM

Question: Which Drug metabolism [3] does the source give for `C[C@@]12CC[C@@H]3c4ccc(O)cc4CC[C@H]3[C@@H]1CC[C@@H]2O` here?
Answer: metabolite_detected

Question: For `C[C@]12CC[C@@H]3c4ccc(O)cc4CC[C@H]3[C@@H]1C[C@@H](O)[C@H]2O`, which Km [4] is on record?
Answer: 251 µM

Question: And the Vmax [4]?
Answer: 1239 pmol/min/mg

Question: And the Drug metabolism [5]?
Answer: metabolite_detected
